In ChEMBL document CHEMBL4190252, “Synthesis, antitumor activity and CDK1 inhibiton of new thiazole nortopsentin analogues” (Eur J Med Chem, 2017):
The source made the active and inactive calls. No cut-off for these calls is given here.

How the values were obtained:
[1] = tested on: SK-MEL-28; test: Growth inhibition of human SK-MEL-28 cells incubated for 48 hrs by sulforhodamine B assay; type: functional; details: SK-MEL-28, 48 h
Method in brief: (§1)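 NCI full-panel human tumour cell screen. Cells were exposed to five 10-fold dilutions from 10^-4 to 10^-8 M. GI50 is the molar concentration giving 50% inhibition of net cell growth, and a mean graph midpoint was calculated across the panel.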

[2] = tested on: M14; test: Growth inhibition of human M14 cells incubated for 48 hrs by sulforhodamine B assay; type: functional; details: M14, 48 h
Method in brief: (§2)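 NCI full panel screen: five 10-fold dilutions (10^-4–10^-8 M). GI50 is the molar concentration giving 50% inhibition of net cell growth.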

[3] = tested on: MCF7; test: Induction of apoptosis in human MCF7 cells assessed as late apoptotic cells at 2 x 10^-6 M after 72 hrs by Annexin V/propidium iodide double staining-based flow cytometry (reference value: 0%); type: functional
Method in brief: (§3)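 MCF-7 cells were grown in RPMI with 10% FBS, 2 mM L-glutamine and antibiotics at 37 °C in 5% CO2. They were seeded at 2.0 x 10^5 cells/cm2 in triplicate, left to adhere overnight, then treated for 72 h; DMSO 0.1% served as vehicle. Trypsinised cells at 2.0 x 10^5/mL were stained with annexin V-FITC and PI for 15 min at room temperature in the dark. At least 1.0 x 10^4 cells were gated into viable, early apoptotic, late apoptotic and necrotic quadrants.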

[4] = tested on: IGROV-1; test: Growth inhibition of human IGROV1 cells incubated for 48 hrs by sulforhodamine B assay; type: functional; details: IGROV-1, 48 h; method in brief: as §2
[5] = tested on: EKVX; test: Growth inhibition of human EKVX cells incubated for 48 hrs by sulforhodamine B assay; type: functional; method in brief: as §2
[6] = tested on: Caco-2; test: Cytotoxicity against human Caco2 cells assessed as reduction in cell survival at 25 to 100 uM after 72 hrs by MTT assay; type: cell-based; details: caco-2, 72 h
Method in brief: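 Caco-2 cells, differentiated 15 days post-confluence, seeded at 2 x 10^4 cells/well and treated 72 h with 5–100 µM compound. MTT added (5 mg/mL in FBS-free medium), 2 h at 37 °C, formazan dissolved in DMSO, absorbance at 570 nm. Viability relative to vehicle control (100%); LC50 taken from the viability-concentration plot. At least three experiments in triplicate.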

[7] = tested on: SK-OV-3; test: Growth inhibition of human SKOV3 cells incubated for 48 hrs by sulforhodamine B assay; type: functional; details: SK-OV-3, 48 h; method in brief: as §1
[8] = tested on: SF-295; test: Growth inhibition of human SF295 cells incubated for 48 hrs by sulforhodamine B assay; type: functional; details: SF-295, 48 h; method in brief: as §2
[9] = tested on: A549; test: Growth inhibition of human A549/ATCC cells incubated for 48 hrs by sulforhodamine B assay; type: functional; details: A549, 48 h; method in brief: as §2
[10] = tested on: SF-539; test: Growth inhibition of human SF539 cells incubated for 48 hrs by sulforhodamine B assay; type: functional; details: SF-539, 48 h; method in brief: as §2
[11] = tested on: SK-MEL-5; test: Growth inhibition of human SK-MEL-5 cells incubated for 48 hrs by sulforhodamine B assay; type: functional; details: SK-MEL-5, 48 h; method in brief: as §1
[12] = tested on: OVCAR-8; test: Growth inhibition of human OVCAR8 cells incubated for 48 hrs by sulforhodamine B assay; type: functional; details: OVCAR-8, 48 h; method in brief: as §2
[13] = tested on: OVCAR-3; test: Growth inhibition of human OVCAR3 cells incubated for 48 hrs by sulforhodamine B assay; type: functional; details: OVCAR-3, 48 h; method in brief: as §2
[14] = tested on: CAKI-1; test: Growth inhibition of human Caki1 cells incubated for 48 hrs by sulforhodamine B assay; type: functional; details: CAKI-1, 48 h; method in brief: as §2
[15] = tested on: NCI/ADR-RES; test: Growth inhibition of human NCI/ADR-RES cells incubated for 48 hrs by sulforhodamine B assay; type: functional; method in brief: as §2
[16] = tested on: UACC-62; test: Growth inhibition of human UACC62 cells incubated for 48 hrs by sulforhodamine B assay; type: functional; details: UACC-62, 48 h; method in brief: as §1
[17] = tested on: HOP-62; test: Growth inhibition of human HOP62 cells incubated for 48 hrs by sulforhodamine B assay; type: functional; details: HOP-62, 48 h; method in brief: as §2
[18] = tested on: SK-MEL-2; test: Growth inhibition of human SK-MEL-2 cells incubated for 48 hrs by sulforhodamine B assay; type: functional; details: SK-MEL-2, 48 h; method in brief: as §1
[19] = tested on: MOLT-4; test: Growth inhibition of human MOLT4 cells incubated for 48 hrs by sulforhodamine B assay; type: functional; details: MOLT-4, 48 h; method in brief: as §2
[20] = tested on: RXF 393; test: Growth inhibition of human RXF393 cells incubated for 48 hrs by sulforhodamine B assay; type: functional; details: RXF 393, 48 h; method in brief: as §2
[21] = tested on: MDA-MB-468; test: Growth inhibition of human MDA-MB-468 cells incubated for 48 hrs by sulforhodamine B assay; type: functional; details: MDA-MB-468, 48 h; method in brief: as §2
[22] = tested on: HT-29; test: Growth inhibition of human HT-29 cells incubated for 48 hrs by sulforhodamine B assay; type: functional; details: HT-29, 48 h; method in brief: as §2
[23] = tested on: UO-31; test: Growth inhibition of human UO31 cells incubated for 48 hrs by sulforhodamine B assay; type: functional; details: UO-31, 48 h; method in brief: as §1
[24] = tested on: HOP-92; test: Growth inhibition of human HOP92 cells incubated for 48 hrs by sulforhodamine B assay; type: functional; details: HOP-92, 48 h; method in brief: as §2
[25] = tested on: MCF7; test: Induction of apoptosis in human MCF7 cells assessed as necrotic cells at 2 x 10^-6 M after 72 hrs by Annexin V/propidium iodide double staining-based flow cytometry (reference value: 0.1%); type: functional; method in brief: as §3
[26] = tested on: MDA-MB-231; test: Growth inhibition of human MDA-MB-231 cells incubated for 48 hrs by sulforhodamine B assay; type: functional; details: MDA-MB-231, 48 h; method in brief: as §2
[27] = tested on: COLO 205; test: Growth inhibition of human COLO205 cells incubated for 48 hrs by sulforhodamine B assay; type: functional; details: COLO 205, 48 h; method in brief: as §2
[28] = tested on: MCF7; test: Growth inhibition of human MCF7 cells incubated for 48 hrs by sulforhodamine B assay; type: functional; details: MCF7, 48 h; method in brief: as §2
[29] = tested on: BT-549; test: Growth inhibition of human BT549 cells incubated for 48 hrs by sulforhodamine B assay; type: functional; details: BT-549, 48 h; method in brief: as §2
[30] = tested on: PC-3; test: Growth inhibition of human PC3 cells incubated for 48 hrs by sulforhodamine B assay; type: functional; details: PC-3, 48 h; method in brief: as §2
[31] = tested on: SR; test: Growth inhibition of human SR cells incubated for 48 hrs by sulforhodamine B assay; type: functional; method in brief: as §1
[32] = tested on: K562; test: Growth inhibition of human K562 cells incubated for 48 hrs by sulforhodamine B assay; type: functional; details: K562, 48 h; method in brief: as §2
[33] = tested on: ACHN; test: Growth inhibition of human ACHN cells incubated for 48 hrs by sulforhodamine B assay; type: functional; method in brief: as §2
[34] = tested on: Hs-578T; test: Growth inhibition of human Hs 578T cells incubated for 48 hrs by sulforhodamine B assay; type: functional; method in brief: as §2
[35] = tested on: HCC 2998; test: Growth inhibition of human HCC2998 cells incubated for 48 hrs by sulforhodamine B assay; type: functional; details: HCC 2998, 48 h; method in brief: as §2
[36] = tested on: MCF7; test: Cell cycle arrest in human MCF7 cells assessed as reduction in accumulation at G0/G1 phase at GI50 concentration after 48 hrs by propidium iodide-staining based flow cytometry; type: functional
Method in brief: (§4)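 Cells were trypsinized, washed in cold PBS, and 1 x 10^6 cells stained with 20 µg/ml PI plus 200 µg/ml RNase for 30 min at room temperature in the dark. At least 1x 10^4 cells were analysed by flow cytometry. Mean±SD of three experiments in triplicate.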

[37] = tested on: MCF7; test: Cell cycle arrest in human MCF7 cells assessed as reduction in accumulation at S phase at GI50 concentration after 48 hrs by propidium iodide-staining based flow cytometry; type: functional; method in brief: as §4

SMILES	GI50 [1] [µM]	GI50 [2] [µM]	Activity [3] [%]	GI50 [4] [µM]	GI50 [5] [µM]	Activity [6]	GI50 [8] [µM]	GI50 [9] [µM]	GI50 [10] [µM]	GI50 [11] [µM]	GI50 [12] [µM]	GI50 [13] [µM]	GI50 [14] [µM]	GI50 [15] [µM]	GI50 [16] [µM]	GI50 [17] [µM]	GI50 [18] [µM]	GI50 [19] [µM]	GI50 [20] [µM]	GI50 [21] [µM]	further results
COCCn1cc(-c2csc(-c3c[nH]c4ccc(Br)cc34)n2)c2cccnc21	4.79	3.27	0	4.06	2.05	Toxic	2.83	6.89	7.34	3.24	5.35	3.9	5.21	2.86	4.2	7.98	6.82	3.87	3.3	2.34	GI50 [7]: 13.9 µM; GI50 [22]: 3.36 µM; GI50 [23]: 3.1 µM; GI50 [24]: 4.39 µM; Activity [25]: 0.1%; GI50 [26]: 2.65 µM; GI50 [27]: 3.22 µM; GI50 [28]: 1.79 µM; GI50 [29]: 4.8 µM; GI50 [30]: 3.68 µM; GI50 [31]: 3.25 µM; GI50 [32]: 3.6 µM; GI50 [33]: 3.04 µM; GI50 [34]: 4.44 µM; GI50 [35]: 3.8 µM
COCCn1cc(-c2csc(-c3c[nH]c4ccc(F)cc34)n2)c2cccnc21	7.72	3.14	0	3.49	1.98	Toxic	3.2	4.51	8.86	2.69	4.1	3.34	9.54	2.17	6.78	2.02	3.89	5.56	5.91	2.44	Activity [36]: Active; Activity [37]: Active; GI50 [22]: 2.9 µM; GI50 [23]: 4.41 µM; GI50 [24]: 6.29 µM; Activity [25]: 0.1%; GI50 [26]: 2.59 µM; GI50 [27]: 2.69 µM; GI50 [28]: 2.09 µM; GI50 [29]: 4.26 µM; GI50 [30]: 5.06 µM; GI50 [31]: 3.24 µM; GI50 [32]: 2.12 µM; GI50 [33]: 5.27 µM; GI50 [34]: 8.82 µM; GI50 [35]: 4.54 µM
